Measurements reported in ChEMBL document CHEMBL3627660, “Tetrafluorophenoxymethyl ketone cruzain inhibitors with improved pharmacokinetic properties as therapeutic leads for Chagas' disease” (Bioorg Med Chem Lett, 2015).

Legend:
Cruzipain = Cruzipain (Trypanosoma cruzi, UniProt P25779); test: Inhibition of Trypanosoma cruzi recombinant cruzain using Z-FR-AMC as substrate after 5 mins by fluorescence assay
Trypanosoma cruzi = test: Antitrypanosomal activity against Trypanosoma cruzi infected in C2C12 cells after 72 hrs by DAPI staining; type: functional, organism-based; conditions: C2C12, 72 h
[1] = Cmax in mouse at 40 mg/kg, po; type: ADME, organism-based; set-up: dose 40 mg/kg, route oral; conditions: in vivo
Method in brief: (§1)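 In vivo mouse pharmacokinetic study with two arms, intravenous at 10 mg/kg and oral at 40 mg/kg. Exposure parameters derived were AUC, T1/2, CL, Vss and oral bioavailability (F%).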

Cytochrome P450 3A4 = Cytochrome P450 3A4 (Homo sapiens, UniProt P08684); test: Inhibition of CYP3A4 (unknown origin); type: ADME
Cytochrome P450 3A4, sequence (P08684 whole entry): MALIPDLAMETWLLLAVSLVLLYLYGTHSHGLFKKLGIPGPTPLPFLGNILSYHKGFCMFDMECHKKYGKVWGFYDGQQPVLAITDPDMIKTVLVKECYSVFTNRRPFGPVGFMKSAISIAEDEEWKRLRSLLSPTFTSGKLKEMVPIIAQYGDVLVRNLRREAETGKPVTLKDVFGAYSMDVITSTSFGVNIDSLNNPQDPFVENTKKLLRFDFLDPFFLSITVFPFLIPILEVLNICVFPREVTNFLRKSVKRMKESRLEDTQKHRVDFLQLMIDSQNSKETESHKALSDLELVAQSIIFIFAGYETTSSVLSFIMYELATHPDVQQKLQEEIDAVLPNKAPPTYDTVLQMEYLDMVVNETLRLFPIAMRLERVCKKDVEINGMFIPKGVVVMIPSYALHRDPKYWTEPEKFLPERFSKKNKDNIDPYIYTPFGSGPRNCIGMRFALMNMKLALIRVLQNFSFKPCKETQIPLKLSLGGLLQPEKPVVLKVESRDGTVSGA

MDCK = test: Apparent permeability from apical to basolateral side in MDCK cells assessed as per 10^-6 cells; type: ADME, cell-based, Canis lupus familiaris; conditions: dog
[2] = AUC in mouse at 10 mg/kg, iv; type: ADME, organism-based; conditions: in vivo
[3] = AUC in mouse at 40 mg/kg, po; type: ADME, organism-based; conditions: in vivo
[4] = Half life in mouse at 10 mg/kg, iv; type: ADME, organism-based; conditions: in vivo
Method in brief: (§2)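 Mouse PK study with two dosing arms: 40 mg/kg orally and 10 mg/kg intravenously. The parameters derived were AUC, T1/2, CL, Vss and F%.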

[5] = Half life in mouse at 40 mg/kg, po; type: ADME, organism-based; conditions: in vivo; method in brief: as §2
[6] = Clearance in mouse at 10 mg/kg, iv; type: ADME, organism-based; conditions: in vivo; method in brief: as §2
[7] = Volume of distribution at steady state in mouse at 10 mg/kg, iv; type: ADME, organism-based; conditions: in vivo, read-out: Vdss; method in brief: as §2
Mus musculus = test: Oral bioavailability in mouse at 40 mg/kg; type: ADME, organism-based; conditions: in vivo; method in brief: as §2
[8] = Cmax in mouse at 10 mg/kg, iv; type: ADME, organism-based; set-up: dose 10 mg/kg, route intravenous; conditions: in vivo; method in brief: as §1
[9] = Half life in mice after oral dosing; conditions: in vivo

Cruzipain, sequence (P25779 whole entry): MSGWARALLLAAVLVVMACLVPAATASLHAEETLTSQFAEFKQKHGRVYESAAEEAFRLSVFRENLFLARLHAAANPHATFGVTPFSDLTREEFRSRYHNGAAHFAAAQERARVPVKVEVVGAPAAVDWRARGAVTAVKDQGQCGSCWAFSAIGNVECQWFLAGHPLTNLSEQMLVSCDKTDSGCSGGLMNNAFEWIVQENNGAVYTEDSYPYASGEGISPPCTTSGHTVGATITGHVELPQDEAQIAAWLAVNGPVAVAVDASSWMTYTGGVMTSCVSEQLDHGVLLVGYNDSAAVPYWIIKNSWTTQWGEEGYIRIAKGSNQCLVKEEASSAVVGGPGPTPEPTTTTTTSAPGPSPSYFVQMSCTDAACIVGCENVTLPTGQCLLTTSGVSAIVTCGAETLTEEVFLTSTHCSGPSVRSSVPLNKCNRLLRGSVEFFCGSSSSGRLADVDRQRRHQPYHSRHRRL

| SMILES | IC50 (Cruzipain) | IC50 (Trypanosoma cruzi) | IC50 (Cytochrome P450 3A4) | Papp (MDCK) | also measured |
| --- | --- | --- | --- | --- | --- |
| COCCC(C(=O)COc1c(F)c(F)cc(F)c1F)n1cc([C@@](C)(NCc2ccc3ncsc3c2)C(C)C)nn1 (some centres undefined) | 63 nM | 44 nM | – | – | – |
| COCCC(C(=O)COc1c(F)c(F)cc(F)c1F)n1cc([C@@](C)(NCc2ccc3ncsc3c2)C2CCCC2)nn1 (some centres undefined) | 124 nM | 7 nM | – | – | – |
| CCCCC(C(=O)COc1c(F)c(F)cc(F)c1F)n1cc([C@@](C)(NCc2ccc3ncsc3c2)C(C)C)nn1 (some centres undefined) | 37 nM | 2 nM | 300 nM | 2.26 ×10⁻⁶ cm/s | Cmax [1]: 1230 ng/mL; AUC [2]: 9610 ng·h/mL; AUC [3]: 6570 ng·h/mL; half-life [4]: 5.67 h; half-life [5]: 3.41 h; clearance [6]: 16.6 mL/min/kg; Vd [7]: 6.5 L/kg; F (Mus musculus): 19.1% |
| CCCCC(C(=O)COc1c(F)c(F)cc(F)c1F)n1cc([C@@](C)(NC(=O)c2ccc3ncccc3c2)C(C)C)nn1 (some centres undefined) | 1350 nM | 700 nM | – | – | – |
| CCCCC(C(=O)COc1c(F)c(F)cc(F)c1F)n1cc([C@@](C)(NCc2ccn3nccc3n2)C2CCCC2)nn1 (some centres undefined) | 3 nM | – | 263 nM | 2.9 ×10⁻⁶ cm/s | AUC [2]: 5370 ng·h/mL; AUC [3]: 8110 ng·h/mL; half-life [4]: 3.04 h; half-life [5]: 2.32 h; clearance [6]: 30.7 mL/min/kg; Vd [7]: 4.19 L/kg; F (Mus musculus): 37% |
| COCCC(C(=O)COc1c(F)c(F)cc(F)c1F)n1cc([C@@](C)(NCc2ccn3nccc3n2)C2CCCC2)nn1 (some centres undefined) | 2820 nM | 20 nM | – | – | – |
| CCCCC(C(=O)COc1c(F)c(F)cc(F)c1F)n1cc([C@@](C)(NCc2ccncc2)C(C)C)nn1 (some centres undefined) | 1100 nM | 143 nM | – | – | – |
| CCCCC(C(=O)COc1c(F)c(F)cc(F)c1F)n1cc([C@@](C)(NCc2ccc3ncsc3c2)C2CCCC2)nn1 (some centres undefined) | 5 nM | 3 nM | – | – | – |
| C[C@@](NCc1ccc2occc2c1)(c1cn(C(CCS(C)(=O)=O)C(=O)COc2c(F)c(F)cc(F)c2F)nn1)C1CCCC1 (some centres undefined) | 790 nM | 5 nM | – | – | – |
| CCCCC(C(=O)COc1c(F)c(F)cc(F)c1F)n1cc([C@@](C)(NCc2ccc3ncccc3c2)C2CCCC2)nn1 (some centres undefined) | 27 nM | 15 nM | 260 nM | 0.48 ×10⁻⁶ cm/s | AUC [2]: 8710 ng·h/mL; AUC [3]: 8100 ng·h/mL; half-life [4]: 4.2 h; half-life [5]: 3 h; clearance [6]: 19 mL/min/kg; Vd [7]: 5.4 L/kg; F (Mus musculus): 23% |
| CCCCC(C(=O)COc1c(F)c(F)cc(F)c1F)n1cc([C@@](C)(NC(=O)c2ccncc2)C(C)C)nn1 (some centres undefined) | 23000 nM | 1600 nM | – | – | – |
| CCCCC(C(=O)COc1c(F)c(F)cc(F)c1F)n1cc([C@@](C)(NC(=O)c2ccc3ncsc3c2)C(C)C)nn1 (some centres undefined) | 3590 nM | 650 nM | – | – | – |
| CCCCC(C(=O)COc1c(F)c(F)cc(F)c1F)n1cc([C@@](C)(NCc2ccn3nccc3n2)C(C)C)nn1 (some centres undefined) | 75 nM | 8 nM | 314 nM | 15.1 ×10⁻⁶ cm/s | – |
| CC(C)[C@](C)(NCc1ccn2nccc2n1)c1cn(C(CCS(C)(=O)=O)C(=O)COc2c(F)c(F)cc(F)c2F)nn1 (some centres undefined) | 467 nM | 2340 nM | – | – | – |
| CC(C)[C@](C)(NCc1ccc2ncccc2c1)c1cn(C(CCS(C)(=O)=O)C(=O)COc2c(F)c(F)cc(F)c2F)nn1 (some centres undefined) | 560 nM | 380 nM | 1200 nM | 3.49 ×10⁻⁶ cm/s | – |
| CCCCC(C(=O)COc1c(F)c(F)cc(F)c1F)n1cc([C@@](C)(NCc2ccc3ncccc3c2)C(C)C)nn1 (some centres undefined) | – | 22 nM | 3800 nM | 3.02 ×10⁻⁶ cm/s | Cmax [1]: 833 ng/mL; Cmax [8]: 4130 ng/mL; AUC [2]: 4670 ng·h/mL; AUC [3]: 3860 ng·h/mL; half-life [4]: 2.95 h; half-life [5]: 3.34 h; clearance [6]: 36.2 mL/min/kg; Vd [7]: 4.2 L/kg; F (Mus musculus): 21%; half-life [9]: 3.3 h |
| CC(C)[C@](C)(NCc1ccc2ncsc2c1)c1cn(C(CCS(C)(=O)=O)C(=O)COc2c(F)c(F)cc(F)c2F)nn1 (some centres undefined) | 125 nM | 12 nM | – | – | – |
| C[C@@](NCc1ccc2ncsc2c1)(c1cn(C(CCS(C)(=O)=O)C(=O)COc2c(F)c(F)cc(F)c2F)nn1)C1CCCC1 (some centres undefined) | 25 nM | 10 nM | 200 nM | 6.8 ×10⁻⁶ cm/s | – |
| CC(C)[C@](C)(NCc1ccc2occc2c1)c1cn(C(CCS(C)(=O)=O)C(=O)COc2c(F)c(F)cc(F)c2F)nn1 (some centres undefined) | 880 nM | 3 nM | – | – | – |
| COCCC(C(=O)COc1c(F)c(F)cc(F)c1F)n1cc([C@@](C)(NCc2ccc3ncccc3c2)C(C)C)nn1 (some centres undefined) | 340 nM | 2 nM | – | – | – |
